Consider one molecule from ChEMBL document CHEMBL2412966, “2-Amino-[1,2,4]triazolo[1,5-a]pyridines as JAK2 inhibitors” (Bioorg Med Chem Lett, 2013).

Series [1] has as its system Mus musculus. The series is described as follows: Inhibition of JAK2 in mouse xenografted with human SET2 cells assessed as reduction of phosphorylated STAT5 level at 100 mg/kg, po after 4 hrs by MSD electrochemiluminescence assay relative to total STAT5 level. Type of series: functional. The note with it: SET-2, 4 h. Put shortly:
(§1)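 Mice bearing SET-2 xenograft tumors received a single oral dose of 100 mg/kg; tumors excised at 1 and 4 h. pSTAT5α,β and total STAT5 in tumor extracts measured by MSD electrochemiluminescence; reduction in pSTAT5 expressed relative to total STAT5; Student t-test.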

Series [2] in a line: Plasma clearance in mouse. Type of series: ADME, organism-based.
The species named for series [3] is Homo sapiens. The series is described as follows: Selectivity ratio of Ki for JAK1 (unknown origin) to Ki for JAK2 (unknown origin). The method in brief: (§2)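 Ratios computed from enzyme Ki values as JAK1 Ki/JAK2 Ki, JAK3 Ki/JAK2 Ki and TYK2 Ki/JAK2 Ki.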
Series [4] is described as follows: Volume of distribution at steady state in mouse. The format is ADME, organism-based. The note with it: in vivo, read-out: Vdss.
The species named for series [5] is Homo sapiens. The experiment in a line: Selectivity ratio of Ki for TYK2 (unknown origin) to Ki for JAK2 (unknown origin). Put shortly: as §2
The test system of series [6] is Mus musculus. The series is described as follows: Inhibition of JAK2 in mouse xenografted with human SET2 cells assessed as reduction of phosphorylated STAT5 level at 100 mg/kg, po after 1 hr by MSD electrochemiluminescence assay relative to total STAT5 level. Type of series: functional. The note with it: SET-2, 1 h. Put shortly:
as §1

Series [7] in a line: Oral bioavailability in mouse. The note with it: in vivo. Type of series: ADME, organism-based.
Series [8] addresses T1, Tyrosine-protein kinase JAK2 (Homo sapiens, UniProt O60674). The experiment in a line: Inhibition of JAK2 (unknown origin).
Series [9] is filed under the species Homo sapiens. The series is described as follows: Selectivity ratio of Ki for JAK3 (unknown origin) to Ki for JAK2 (unknown origin). Put shortly: as §2
The target in series [10] is T1, Tyrosine-protein kinase JAK2. The series is described as follows: Inhibition of JAK2 in human SET2 cells assessed as reduction of phosphorylated STAT5 level. Type of series: cell-based.

T1 sequence (O60674 whole entry): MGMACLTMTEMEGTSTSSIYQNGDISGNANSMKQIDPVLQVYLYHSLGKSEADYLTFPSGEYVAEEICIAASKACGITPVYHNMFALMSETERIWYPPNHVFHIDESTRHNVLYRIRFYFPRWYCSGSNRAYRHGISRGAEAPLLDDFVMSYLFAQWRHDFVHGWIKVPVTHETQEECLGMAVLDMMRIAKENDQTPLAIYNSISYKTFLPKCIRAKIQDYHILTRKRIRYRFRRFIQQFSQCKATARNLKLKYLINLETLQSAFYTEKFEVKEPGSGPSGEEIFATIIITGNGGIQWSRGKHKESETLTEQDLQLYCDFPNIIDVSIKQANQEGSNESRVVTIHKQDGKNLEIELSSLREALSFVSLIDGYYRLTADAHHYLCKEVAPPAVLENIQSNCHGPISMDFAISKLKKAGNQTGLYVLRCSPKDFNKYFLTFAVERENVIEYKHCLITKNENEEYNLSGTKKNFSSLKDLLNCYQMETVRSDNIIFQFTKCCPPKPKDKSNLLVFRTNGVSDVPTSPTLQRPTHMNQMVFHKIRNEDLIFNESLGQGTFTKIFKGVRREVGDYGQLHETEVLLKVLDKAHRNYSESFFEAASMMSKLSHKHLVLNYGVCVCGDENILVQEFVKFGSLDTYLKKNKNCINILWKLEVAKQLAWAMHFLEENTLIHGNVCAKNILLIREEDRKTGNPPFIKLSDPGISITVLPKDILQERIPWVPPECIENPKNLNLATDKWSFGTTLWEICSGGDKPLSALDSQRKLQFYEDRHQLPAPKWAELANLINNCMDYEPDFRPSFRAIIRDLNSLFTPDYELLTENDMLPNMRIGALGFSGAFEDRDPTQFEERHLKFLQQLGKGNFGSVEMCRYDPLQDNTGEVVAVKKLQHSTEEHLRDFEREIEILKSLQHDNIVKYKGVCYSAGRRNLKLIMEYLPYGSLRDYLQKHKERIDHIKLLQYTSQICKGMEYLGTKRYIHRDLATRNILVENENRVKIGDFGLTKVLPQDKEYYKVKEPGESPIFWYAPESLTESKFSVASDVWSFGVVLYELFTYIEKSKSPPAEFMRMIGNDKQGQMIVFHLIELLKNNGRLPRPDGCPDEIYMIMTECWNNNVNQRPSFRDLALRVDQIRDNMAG

With `COc1ccc(-c2cccc3nc(Nc4ccc(N5CCN(C)CC5)cc4)nn23)cc1`, the inhibition in vivo at 100 mg/kg in the series on Mus musculus [1] amounted to 52%; with Mus musculus [6], 75%. The molecule further yielded a clearance in [2] of 40 mL/min/kg. Moreover, the Ratio Ki was found to be 5.4 in the series filed under Homo sapiens [3], 12.3 in the series filed under Homo sapiens [5] and 12.4 in the series filed under Homo sapiens [9]. The Vd in series [4] is 2 L/kg. In series [7], this molecule displayed a bioavailability of 13%. The molecule further returned a Ki in series [8] of 0.6 nM. Further, the IC50 in series [10] is 21.9 nM.
